Assay [1] is described as follows: Her2 expression decrease, cell viability multiplex – SKBR3 breast tumor cells, AlphaScreen, ATP viability, primary screen (AID 461;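 active = Her2 level under about 52% in both replicate screens, with viability over 70% of control, limit read from the data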;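 for Her2 level: lower value means less Her2 protein in the cells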;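 for viability: percent of carrier control wells set as 100% viability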). The settings on record: SKBR3 Her2 protein level, 18-24 h, measured here: SKBR3 viability, ATP luminescence, at 10 µM.
In assay [2] the target is Receptor tyrosine-protein kinase erbB-2 (Homo sapiens) (UniProt P04626). Described as above. The settings on record: 18-24 h, at 10 µM, stronger effect = lower value.
Receptor tyrosine-protein kinase erbB-2 (Homo sapiens), sequence (P04626 whole entry, looked up): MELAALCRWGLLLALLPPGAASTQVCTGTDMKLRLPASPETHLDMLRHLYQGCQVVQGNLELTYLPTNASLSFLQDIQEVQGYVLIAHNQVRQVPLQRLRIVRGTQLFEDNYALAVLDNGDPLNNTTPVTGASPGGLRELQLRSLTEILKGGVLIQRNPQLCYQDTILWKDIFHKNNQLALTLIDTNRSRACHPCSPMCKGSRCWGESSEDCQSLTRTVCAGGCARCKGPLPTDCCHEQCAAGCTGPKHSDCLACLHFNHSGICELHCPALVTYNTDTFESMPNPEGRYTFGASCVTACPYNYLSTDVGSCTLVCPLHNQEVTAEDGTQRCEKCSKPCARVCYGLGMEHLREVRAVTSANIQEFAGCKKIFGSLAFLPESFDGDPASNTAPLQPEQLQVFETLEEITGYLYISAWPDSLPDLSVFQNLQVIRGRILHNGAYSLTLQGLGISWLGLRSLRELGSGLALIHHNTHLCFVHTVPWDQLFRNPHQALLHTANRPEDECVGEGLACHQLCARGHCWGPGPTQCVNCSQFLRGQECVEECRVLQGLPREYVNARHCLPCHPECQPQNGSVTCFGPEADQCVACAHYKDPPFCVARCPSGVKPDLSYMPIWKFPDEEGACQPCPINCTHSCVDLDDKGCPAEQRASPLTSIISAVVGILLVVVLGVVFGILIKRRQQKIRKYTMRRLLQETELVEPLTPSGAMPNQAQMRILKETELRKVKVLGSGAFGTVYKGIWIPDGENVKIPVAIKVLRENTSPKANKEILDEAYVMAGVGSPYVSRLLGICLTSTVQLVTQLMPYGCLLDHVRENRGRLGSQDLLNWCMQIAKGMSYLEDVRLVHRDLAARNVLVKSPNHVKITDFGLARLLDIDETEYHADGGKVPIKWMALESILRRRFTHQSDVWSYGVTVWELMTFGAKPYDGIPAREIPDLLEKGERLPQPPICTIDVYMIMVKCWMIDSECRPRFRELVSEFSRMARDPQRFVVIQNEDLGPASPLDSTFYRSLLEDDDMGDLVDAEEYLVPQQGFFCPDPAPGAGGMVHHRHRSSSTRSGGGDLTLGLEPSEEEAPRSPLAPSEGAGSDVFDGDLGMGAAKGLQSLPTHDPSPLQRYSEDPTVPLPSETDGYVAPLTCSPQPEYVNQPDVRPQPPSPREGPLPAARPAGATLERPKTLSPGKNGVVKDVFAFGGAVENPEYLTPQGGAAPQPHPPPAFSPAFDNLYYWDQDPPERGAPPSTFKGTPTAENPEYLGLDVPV
Assay [3] can be described thus: reduced viability of SK-BR-3 breast cancer cells – cell-based, 24 h, human, pilot screen (AID 572;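 active = viability at or below 10% of carrier control in both of two separate runs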;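 note: compound exposure lasted between 18 and 24 h rather than exactly 24 h; 100% = carrier-treated control wells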). The settings on record: SK-BR-3 viability, CellTiter-Glo luminescence, at 10 µM, stronger effect = lower value.
The nature of assay [4]: HUVEC growth inhibition – cell-based, human, primary screen (AID 575;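 active = viability at or below 30% in both replicate assays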;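 note: 100% = median of untreated cell wells with 0.1% DMSO on each plate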). The settings on record: HUVEC proliferation, CellTiter-Glo luminescence, 72 h; at 10 µM; stronger effect = lower value. A digest of the protocol: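 System – primary HUVEC, no more than 12 passages · Medium – Low-serum (2% FBS) EBM, supplemented · Times – 72 h exposure, 37 °C, 5% CO2, 30 min RT equilibration · Measured by – luminescent ATP assay · Read-out – % viability relative to median vehicle-well signal on each plate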
In general terms: Cellular ATP, detected with luciferase, serves as a proxy for viable cell number.

A short description of assay [5]: H69AR cell proliferation blockers – human, duplicate replicates, primary screen (AID 580).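 Note: 100% = mean luminescence of untreated wells and 0% = no signal.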 The settings on record: H69AR lung tumor cells viability, ATP luminescence, 72 h; at 10 µM; stronger effect = lower value.
Assay [6] is described as follows: MRP1 drug-resistance reversers in H69AR cells – cell-based, doxorubicin co-treatment, pilot screen (AID 601;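 active = viability loss from added drug above about 55%, and viability with drug at most 40%, in both replicates, limit read from the data, passing the limit was not always enough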). The settings on record: CellTiter-Glo, 72 h, at 10 µM; for differential viability (reversal): stronger effect = higher value.
The nature of assay [7]: yeast transport mutant growth inhibition pilot in 384-well plates, post-Golgi transport modulator project (AID 636; in the data active = inhibition above about 31%). The settings on record: absorbance 615 nm, about 18 h, stronger effect = higher value.
Assay [8] is described as follows: growth suppression of yeast trafficking mutant, preliminary HTS, modulators of trafficking downstream of Golgi apparatus project, 1536-format plate, OD 615 nm (AID 637; in the data active = inhibition above about 30%). The settings on record: yeast transport mutant growth, absorbance 615 nm, 18 h; stronger effect = higher value.
Where [9] appears, read: H69AR cells + 2 uM doxorubicin, measured here: viability with 2 uM doxorubicin, stronger effect = lower value.
The mark [10] stands for this setting: H69AR cells, compound alone cytotoxicity.

The text below walks through data of PubChem BioAssay.

The source made the active and inactive calls.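 Rule for the calls, unless noted: active = viability at or under a set limit in both replicates, limit being median viability minus 3 SD (cut at about 48% in these data, passing the limit was not always enough); inconclusive = at or under the limit in just one replicate; inactive = at or above the limit in both replicates.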

With `Cc1nc2ccccc2cc1O`, the viability (as a rule, a read-out of living cells in per cent, often relative to untreated cells) in assay [1] was 133%; in assay [3] it was 133% (inactive); in assay [4] it was 85.9% (inactive); in assay [5] it was 92% (inactive); in assay [6] (setting [9]) it was 109%; in assay [6] (setting [10]) it was 92%. Moreover, the Her2 level in assay [2] was 104% (inactive). Further, in assay [6] (H69AR cells + 2 uM doxorubicin), the differential viability (reversal) is -16.9% (inactive). Also, the inhibition (usually the change of the read-out against control, counted positive when it falls) in assay [7] was -6.05% (inactive); in assay [8], 13.1% (inactive).

Take `CCOC(=O)/N=C(/NC(=O)Nc1ccc(C(=O)OCC)cc1)OC`: the viability in assay [1] was 99.5%; in assay [3] it was 99.5% (inactive); in assay [4] it was 83.7% (inactive); in assay [5], 96.5% (inactive); in assay [6] (setting [9]) it was 81.8%; in assay [6] (setting [10]), 96.5%. The Her2 level in assay [2] is 75.5% (inactive). Also, the differential viability (reversal) in assay [6] (H69AR cells + 2 uM doxorubicin) was 14.8% (inactive). For the same compound, the inhibition was -5.54% (inactive) in assay [7] and 5.4% (inactive) in assay [8].

For `CC(C)CCNC(=O)CCNS(=O)(=O)c1ccc(Cl)cc1`, the viability in assay [1] was 110%; in assay [3], 110% (inactive); in assay [4], 99.7% (inactive); in assay [5], 94.1% (inactive); in assay [6] (setting [9]) it was 94.4%; in assay [6] (setting [10]), 94.1%. In assay [2], the Her2 level was 95% (inactive). In assay [6] (H69AR cells + 2 uM doxorubicin), the differential viability (reversal) is -0.295% (inactive). In addition, the inhibition in assay [7] is -1.71% (inactive); in assay [8], -4.03% (inactive).

Turning to `CC1(C)OC(=O)C(=CNc2ccccc2)C(=O)O1`, the viability in assay [1] is 98%; in assay [3], 98% (inactive); in assay [4], 98.7% (inactive); in assay [5], 108% (inactive); in assay [6] (setting [9]), 97.2%; in assay [6] (setting [10]), 108%. Also, in assay [2], the Her2 level is 94% (inactive). The differential viability (reversal) in assay [6] (H69AR cells + 2 uM doxorubicin) is 10.9% (inactive). For the same compound, the figures for the inhibition in assay [7] and in assay [8] were 0.39% (inactive) and 0.18% (inactive), respectively.

Consider `CCS(=O)(=O)N1CCC(C(=O)NCCc2ccc(C)cc2)CC1`, for which the viability is 99% in assay [1]; 99% (inactive) in assay [3]; 100% (inactive) in assay [4]; 89.3% (inactive) in assay [5]; 81.9% in assay [6] (setting [9]); 89.3% in assay [6] (setting [10]). Moreover, the Her2 level in assay [2] was 106% (inactive). Also, the differential viability (reversal) in assay [6] (H69AR cells + 2 uM doxorubicin) is 7.41% (inactive). Moreover, the inhibition in assay [7] is -2.6% (inactive); in assay [8], -9.68% (inactive).

As to `CCOC(=O)CC12CN3CN(C1)CC(CC(=O)OCC)(C3)C2=O`, the viability is 94% in assay [1]; 94% (inactive) in assay [3]; 89.1% (inactive) in assay [4]; 98.3% (inactive) in assay [5]; 94.7% in assay [6] (setting [9]); 98.3% in assay [6] (setting [10]). Also, the Her2 level in assay [2] was 86% (inactive). Further, in assay [6] (H69AR cells + 2 uM doxorubicin), the differential viability (reversal) is 3.54% (inactive). The results for the inhibition in assay [7] and in assay [8] were -5.95% (inactive) and 0.49% (inactive), respectively.

For `Cn1c(C(=O)N2CCCC(C(=O)NCCCc3ccccc3)C2)cc2sccc21` (stereo not given), the viability in assay [1] is 98%; in assay [3], 98% (inactive); in assay [4], 80.9% (inactive); in assay [5] it was 82.3% (inactive); in assay [6] (setting [9]), 98.7%; in assay [6] (setting [10]), 82.3%. In addition, the Her2 level in assay [2] is 83.5% (inactive). Moreover, in assay [6] (H69AR cells + 2 uM doxorubicin), the differential viability (reversal) was -16.3% (inactive). In addition, the values for the inhibition in assay [7] and in assay [8] were -1.28% (inactive) and -1.17% (inactive), respectively.

As to `Cc1ccc2cc3cc(C(=O)NCCN4CCOCC4)oc3nc2c1`, the viability in assay [1] is 99%; in assay [3] it was 99% (inactive); in assay [4], 86% (inactive); in assay [5], 96.6% (inactive); in assay [6] (setting [9]) it was 86.6%; in assay [6] (setting [10]), 96.6%. In addition, the Her2 level in assay [2] is 79.5% (inactive). The differential viability (reversal) in assay [6] (H69AR cells + 2 uM doxorubicin) is 9.98% (inactive). Further, the inhibition in assay [7] is -5.13% (inactive); in assay [8], 8.67% (inactive).

Take `O=C(COc1ccccc1)NCC(c1cccs1)N1CCOCC1` (stereo not given): the viability in assay [1] was 84%; in assay [3], 84% (inactive); in assay [4], 91.7% (inactive); in assay [5] it was 97.7% (inactive); in assay [6] (setting [9]), 83.4%; in assay [6] (setting [10]), 97.7%. For the same compound, in assay [2], the Her2 level was 126% (inactive). For the same compound, in assay [6] (H69AR cells + 2 uM doxorubicin), the differential viability (reversal) was 14.4% (inactive). Besides, the inhibition in assay [7] is 1.2% (inactive); in assay [8] it was -4.29% (inactive).

On to `O=C(c1ccc(S(=O)(=O)N2CCOCC2)cc1)N(c1ccc(F)cc1)C1C=CS(=O)(=O)C1` (stereo not given), for which the viability is 97.5% in assay [1]; 97.5% (inactive) in assay [3]; 75.1% (inactive) in assay [4]; 97% (inactive) in assay [5]; 92.4% in assay [6] (setting [9]); 97% in assay [6] (setting [10]). In assay [2], the Her2 level is 109% (inactive). Further, in assay [6] (H69AR cells + 2 uM doxorubicin), the differential viability (reversal) was 4.64% (inactive). Moreover, the inhibition in assay [7] was -1.92% (inactive); in assay [8], -9% (inactive).

In the case of `O=[n+]1c2c(n([O-])c3cc(F)c(N4CCCC4)cc31)CCC2`, the viability in assay [1] is 101%; in assay [3], 101% (inactive); in assay [4] it was 90.6% (inactive); in assay [5], 74% (inactive); in assay [6] (setting [9]), 68.4%; in assay [6] (setting [10]), 74%. In assay [2], the Her2 level is 86.5% (inactive). Also, the differential viability (reversal) in assay [6] (H69AR cells + 2 uM doxorubicin) is 5.59% (inactive). Moreover, the inhibition in assay [7] was -2.57% (inactive); in assay [8], 1.9% (inactive).

Take `CC1CCCC(NC(=O)CSc2ncccc2C(=O)O)C1C` (stereo not given): the viability is 95% in assay [1]; 95% (inactive) in assay [3]; 86.4% (inactive) in assay [4]; 87.8% (inactive) in assay [5]; 84.7% in assay [6] (setting [9]); 87.8% in assay [6] (setting [10]). In addition, the Her2 level in assay [2] is 79% (inactive). Further, in assay [6] (H69AR cells + 2 uM doxorubicin), the differential viability (reversal) is 3.03% (inactive). The figures for the inhibition in assay [7] and in assay [8] were -4.61% (inactive) and -4.36% (inactive), respectively.

For the compound `CCN(Cc1nc2cc(OC)c(OC)cc2c(=O)[nH]1)C(=O)c1ccc(S(=O)(=O)N(C)C)cc1`, the viability in assay [1] is 113%; in assay [3] it was 113% (inactive); in assay [4], 88.2% (inactive); in assay [5], 109% (inactive); in assay [6] (setting [9]) it was 98.5%; in assay [6] (setting [10]) it was 109%. The Her2 level in assay [2] is 106% (inactive). For the same compound, the differential viability (reversal) in assay [6] (H69AR cells + 2 uM doxorubicin) is 10.3% (inactive). The results for the inhibition in assay [7] and in assay [8] were -3.07% (inactive) and 3.44% (inactive), respectively.

With `COCCCn1c(SCC(=O)Nc2cccc(C)n2)nnc1-c1ccco1`, the viability in assay [1] was 95%; in assay [3], 95% (inactive); in assay [4], 106% (inactive); in assay [5], 98.5% (inactive); in assay [6] (setting [9]) it was 85.6%; in assay [6] (setting [10]) it was 98.5%. Moreover, the Her2 level in assay [2] is 82.5% (inactive). In assay [6] (H69AR cells + 2 uM doxorubicin), the differential viability (reversal) is 12.9% (inactive). The inhibition was -3.6% (inactive) in assay [7] and -2.95% (inactive) in assay [8].
